Compounds with a hit are over-represented: about 5.4% of the library has one in this group of screens.
DAT uptake mod = changed human dopamine transporter uptake under cocaine IC80 | LLC-PK1 hDAT cells, [14C]-dopamine uptake with cocaine IC80; actives deviate in either direction | B-score at 10 µM | 1.3% of 110,000 active;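 active means Z score or B-score, a plate-position-corrected score, falls beyond the plate's 99.7% confidence bounds, in either direction; inactive means both scores lie inside the 99.7% bounds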;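 further: scored against the spread of the other compound wells on the same plate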
Target sequence (Q01959 whole entry, looked up): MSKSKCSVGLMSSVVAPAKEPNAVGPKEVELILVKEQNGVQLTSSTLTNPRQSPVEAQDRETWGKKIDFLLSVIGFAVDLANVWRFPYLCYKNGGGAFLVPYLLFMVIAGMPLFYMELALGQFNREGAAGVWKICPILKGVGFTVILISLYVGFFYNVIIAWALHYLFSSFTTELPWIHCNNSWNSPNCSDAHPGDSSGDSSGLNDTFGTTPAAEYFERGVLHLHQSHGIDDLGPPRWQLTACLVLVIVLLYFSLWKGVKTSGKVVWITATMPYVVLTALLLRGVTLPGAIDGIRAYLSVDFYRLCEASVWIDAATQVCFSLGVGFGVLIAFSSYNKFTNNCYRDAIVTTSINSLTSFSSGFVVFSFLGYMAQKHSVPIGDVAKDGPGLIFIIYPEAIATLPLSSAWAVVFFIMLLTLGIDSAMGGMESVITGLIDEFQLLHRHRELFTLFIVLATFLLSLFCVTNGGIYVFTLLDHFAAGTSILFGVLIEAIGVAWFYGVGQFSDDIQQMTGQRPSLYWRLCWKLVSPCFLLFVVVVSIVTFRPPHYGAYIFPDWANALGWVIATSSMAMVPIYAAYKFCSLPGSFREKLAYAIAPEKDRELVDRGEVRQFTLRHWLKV
EphB4 antag = antagonists of human EphB4-ephrin-B2 interaction | EphB4 LBD / TNYL-RAW-Alexa532 peptide, fluorescence polarization | inhibition, % at 7 µM | AID 720 | P54760 | 0.15% of 97,000 active;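 active means inhibition above the screen-wide mean inhibition plus 3 SD, cut at about 15% in these data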;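 further: 0% = DMSO wells and 100% = excess unlabeled TNYL-RAW peptide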
Cav32 inh = blocks human Cav3.2 T-type calcium channel; 4% of 100,000 active; O95180; B-score at 10 µM; Cav3.2-expressing cells, Fluo-4 calcium fluorescence FDSS; stronger effect = lower value; AID 449739;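 active means single-dose well whose peak fluorescence ratio is a statistical outlier from its plate by either plate-standardised score or position-corrected B-score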
HIV Rev-RRE inh = inhibitors of HIV-1 Rev-RRE RNA interaction | P05866 | Rev peptide-RRE RNA binding, FRET | inhibition, % at 8 µM | 0.79% of 97,000 active;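 active means inhibition above the screen-wide mean plus 3 SD, cut at about 35% in these data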;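 further: 0% = median DMSO wells and 100% = median Neomycin B control wells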
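Probe or stimulus: fluorescein-Rev peptide as binding partner; assay system: Cy5-tagged RRE RNA duplex with fluorescein-tagged Rev peptide; timing: 5 min compound–RNA preincubation, then 15 min with peptide, 25 °C; medium: HEPES pH 7.5 buffer with KCl, MgCl2, NaCl and EDTA; signal: fluorescein-to-Cy5 FRET, 480 nm excitation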
Starred values were filed as active, the others as inactive; / = not tested or not shown; [ ] = another dose, or the depositor's remark.

SMILES	DAT uptake mod	EphB4 antag	Cav32 inh	HIV Rev-RRE inh
C=CCc1ccc(O)c(-c2ccc(O)c(CC=C)c2)c1	0.0064	/	-5.4*	/
CCOC(=O)/C=C/C(=O)OCC(=O)Nc1ccc(Cl)cn1	0.63	-4	3.4*	0
CC(NS(=O)(=O)c1ccccc1)C(c1cccs1)N1CCN(c2ccccc2)CC1 (stereo unspecified)	4.8*	2	-4.5	7
O=S(=O)(Nc1nnc(-c2ccccc2)s1)c1ccc(Cl)cc1	-3*	-3	/	-3
CCCOn1c(OCC(C)C)nc2ccccc2c1=O	-1.5	5	-5*	5
CCN(CCCNC(=O)C1CCN(S(=O)(=O)c2cnc[nH]2)CC1)c1cccc(C)c1	-0.0086	0	0.23	4
CCCCN(C(=O)Cn1nnc2ccccc21)C(C(=O)NCCOC)c1cccs1 (stereo unspecified)	0.017	3	0.55	7
O=C1CC(=O)N(Cc2ccco2)C(=O)N1	-0.35	/	/	/
COc1ccc(-c2oc3ccc(-c4ccc5c(c4)OCO5)cc3c2-c2ccc(OC)nc2)cc1	-0.33	/	-0.039	/
O=C(CN(Cc1ccccc1)C(=O)c1cc2c(s1)CCC2)NCc1cccs1	1.3	8	-4.5*	7
CC(C)CNC(=O)c1ccc(COc2ccc(Cl)cc2Cl)o1	0.97	2	-4.5*	12
CCC(C)(C(=O)NC1CCCCC1)N(Cc1cccs1)C(=O)Cc1cccs1 (stereo unspecified)	0.77	10	-7.7*	5
Cc1ccc2c(CC(=O)OCc3nc(N)nc(Nc4ccccc4C)n3)coc2c1	0.57	-3	-1.9	8
COc1ccc(-c2csc(NC(C)c3nc4cc(Cl)c(Cl)cc4n3CCCO)n2)cc1 (stereo unspecified)	0.38	/	-3.2	/
CCOC(=O)C1=C(C)OC(N)=C(C#N)C1c1ccc(OC)c(C)c1OC (stereo unspecified)	0.75	-2	-0.25	5
Clc1ccc(C2=CC(c3ccco3)n3ncnc3N2)cc1 (stereo unspecified)	-0.53	4	-5.6*	122*[fluorescence artefact?]
Cn1c(=O)[nH]c(=O)c2c1ncn2CCCc1ccccc1	-0.48	11	/	9
CCCC1=C(C(=O)OCC)C(c2cc(Cl)cc(OC)c2OCC(=O)OCC)NC(=O)N1 (stereo unspecified)	0.12	-8	-5.2*	-3
COC(=O)c1cc(OC)c(OC)cc1NC(=O)c1c(-c2ccccc2Cl)noc1C	0.36	10	-2.9	3
CCOC(=O)/C(=C\Nc1ccc(OC(F)(F)F)cc1)Sc1ncc(C(F)(F)F)cc1Cl	0.28	4	-3.3	11
O=C(O)/C=C1\NC(=O)c2ccccc21	-1.1	-1	-0.33	1
CCOC(=O)c1c(-c2ccc(-c3ccccc3)cc2)csc1NC(=O)C1C2CCC(O2)C1C(=O)O (stereo unspecified)	0.37	0	-4.6*	-1
Cn1c(C(=O)N2CCCC(C(=O)NCCCc3ccccc3)C2)cc2sccc21 (stereo unspecified)	0.91	-2	-4.2*	4
Cc1ccc(OCCn2c(C3CC(=O)N(Cc4ccccc4)C3)nc3ccccc32)cc1 (stereo unspecified)	1.5	10	-7.3*	-3
Cc1ccc(S(=O)(=O)c2c(N)n(/N=C/c3ccco3)c3nc4ccccc4nc23)cc1	0.67	-10	-2.1	-3
SMILES	DAT uptake mod	EphB4 antag	Cav32 inh	HIV Rev-RRE inh
Cc1nn(C2CCCCC2)c(N)c1-c1ccccc1	-0.25	-4	-3.4*	6
CC1(C)CC[C@]2(CO)[C@@H](O)C[C@]3(C)C(=CCC4[C@@]5(C)CC[C@H](O)C(C)(C)C5CC[C@]43C)[C@@H]2C1 (stereo partly specified)	0.36	/	1.7	/
Cc1ccc(C)c(S(=O)(=O)Nc2ccccc2C(=O)Nc2ccccc2N2CCOCC2)c1	-0.69	1	-4.9*	9
Cc1ccc(-c2noc(CSc3nnnn3C3CCCCC3)n2)cc1	0.24	3	-4.6*	14
Clc1ccc(OCc2nnc(SCCN3CCCCC3)n2Cc2ccco2)cc1	3.3*	/	0.15	/
Cc1ccccc1C(=O)NN(C)c1nc2ccccc2nc1C(F)(F)F	1.4	2	0.14	8
CC(c1ccccc1)C1CC(=O)N(C2CCCCC2)C1=O (stereo unspecified)	-1.2	17*	-0.076	11
O=C(CCCCCn1c(SCc2ccncc2)nc2ccccc2c1=O)NCc1ccco1	0.52	6	-2.3	6
COc1ccccc1OC(=O)c1ccc2nsnc2c1	0.074	3	/	3
CC(C)COc1ccc(/C=C2/Sc3ccccc3C2=O)cc1	-1.7	-7	-1.6	32
